In general, inhibition refers to the share of the control response that was lost under treatment. Usually IC50 stands for the concentration that inhibits the measured activity by half. Broadly, the Ki is the equilibrium dissociation constant of an inhibitor or competing ligand from its target. High values mean lower affinity, low ones higher affinity.

The subject of assay [1] is HCT-116. Briefly: Increase in acetylated histone H3 level in human HCT116 cells at 10 uM after 24 hrs relative to control. Format: functional. The essentials:
(§1)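 HCT116 cells adhered overnight, then exposed to 10 μM compound for 24 h. Cells lysed in HEPES pH 7.9/NaCl/Triton buffer with protease inhibitors at 4 °C. 30 μg total protein per lane run on 10% Bis-Tris gels and blotted with antibodies to AcH3, AcH4, p21waf1 or acetylated α-tubulin, with α-actin also probed. Infrared fluorescent secondaries used for quantification; single determinations reported as fold increase.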

The test system of assay [2] is HCT-116. Nature of the assay: Increase in p21waf1 re-expression in human HCT116 cells at 10 uM after 24 hrs relative to control. Format: functional. The essentials: as §1
In assay [3] the test system is HCT-116. Briefly: Increase in acetylated alpha tubulin level in human HCT116 cells at 10 uM after 24 hrs relative to control. The assay is classed as functional. The essentials: as §1
Assay [4] concerns the target T1, Histone deacetylase (Homo sapiens) (UniProt Q13547+O15379+Q9UBN7+Q92769+Q9UQL6+Q8WUI4+Q9BY41+Q96DB2+P56524+Q9UKV0+Q969S8). The following applies: HeLa, at 1 µM.
Assay [5] deals with HCT-116. Briefly: Increase in acetylated histone H4 level in human HCT116 cells at 10 uM after 24 hrs relative to control. The assay is classed as functional. The essentials: as §1
The test system of assay [6] is HCT-116. Nature of the assay: Cytotoxicity against human HCT116 cells assessed as cell viability after 96 hrs by MTS reduction assay. The assay is classed as functional, cell-based. The following applies: HCT-116, 96 h. A general note: Tetrazolium assays rely on reduction of a dye to a coloured formazan, in cell work by metabolically active cells.
Assay [7] addresses T1, Histone deacetylase (Homo sapiens). Nature of the assay: Inhibition of human HDAC at 1 uM.
Assay [8] concerns HCT-116. Nature of the assay: Cytotoxicity against human HCT116 cells assessed as cell viability after 96 hrs by MTS reduction assay in presence of diamine oxidase inhibitor aminoguanidine. The assay is classed as functional, cell-based. To be noted: HCT-116, 96 h. The essentials:
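HCT116 cells in McCoy's 5A with 10% fetal calf serum, 37 °C, 5% CO2; 3000 cells/well seeded in triplicate and attached overnight. Medium replaced with fresh medium containing a range of compound concentrations for 96 h. CellTiter 96 One Solution MTS added for 1.5 h at 37 °C, absorbance read at 490 nm. Two separate experiments averaged to give IC50.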

The target of assay [9] is Histone deacetylase 3 (Homo sapiens) (UniProt O15379). Briefly: Inhibition of human recombinant HDAC3. To be noted: concentration not given here.
Chain of Histone deacetylase 3 (Homo sapiens) (O15379 whole entry): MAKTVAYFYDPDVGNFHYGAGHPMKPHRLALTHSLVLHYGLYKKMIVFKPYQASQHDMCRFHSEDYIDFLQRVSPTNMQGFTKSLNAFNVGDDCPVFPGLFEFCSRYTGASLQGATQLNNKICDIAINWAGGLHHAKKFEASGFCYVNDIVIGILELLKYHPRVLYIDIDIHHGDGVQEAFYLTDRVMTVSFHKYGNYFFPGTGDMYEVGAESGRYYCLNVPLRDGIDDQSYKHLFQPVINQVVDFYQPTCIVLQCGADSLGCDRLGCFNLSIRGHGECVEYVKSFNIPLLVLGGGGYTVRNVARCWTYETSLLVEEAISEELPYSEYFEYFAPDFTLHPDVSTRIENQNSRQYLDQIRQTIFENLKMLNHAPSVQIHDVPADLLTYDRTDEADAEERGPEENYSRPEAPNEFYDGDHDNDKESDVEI
The target in assay [10] is T2, Protein deacetylase HDAC6 (Homo sapiens) (UniProt Q9UBN7).
T2 sequence (whole entry): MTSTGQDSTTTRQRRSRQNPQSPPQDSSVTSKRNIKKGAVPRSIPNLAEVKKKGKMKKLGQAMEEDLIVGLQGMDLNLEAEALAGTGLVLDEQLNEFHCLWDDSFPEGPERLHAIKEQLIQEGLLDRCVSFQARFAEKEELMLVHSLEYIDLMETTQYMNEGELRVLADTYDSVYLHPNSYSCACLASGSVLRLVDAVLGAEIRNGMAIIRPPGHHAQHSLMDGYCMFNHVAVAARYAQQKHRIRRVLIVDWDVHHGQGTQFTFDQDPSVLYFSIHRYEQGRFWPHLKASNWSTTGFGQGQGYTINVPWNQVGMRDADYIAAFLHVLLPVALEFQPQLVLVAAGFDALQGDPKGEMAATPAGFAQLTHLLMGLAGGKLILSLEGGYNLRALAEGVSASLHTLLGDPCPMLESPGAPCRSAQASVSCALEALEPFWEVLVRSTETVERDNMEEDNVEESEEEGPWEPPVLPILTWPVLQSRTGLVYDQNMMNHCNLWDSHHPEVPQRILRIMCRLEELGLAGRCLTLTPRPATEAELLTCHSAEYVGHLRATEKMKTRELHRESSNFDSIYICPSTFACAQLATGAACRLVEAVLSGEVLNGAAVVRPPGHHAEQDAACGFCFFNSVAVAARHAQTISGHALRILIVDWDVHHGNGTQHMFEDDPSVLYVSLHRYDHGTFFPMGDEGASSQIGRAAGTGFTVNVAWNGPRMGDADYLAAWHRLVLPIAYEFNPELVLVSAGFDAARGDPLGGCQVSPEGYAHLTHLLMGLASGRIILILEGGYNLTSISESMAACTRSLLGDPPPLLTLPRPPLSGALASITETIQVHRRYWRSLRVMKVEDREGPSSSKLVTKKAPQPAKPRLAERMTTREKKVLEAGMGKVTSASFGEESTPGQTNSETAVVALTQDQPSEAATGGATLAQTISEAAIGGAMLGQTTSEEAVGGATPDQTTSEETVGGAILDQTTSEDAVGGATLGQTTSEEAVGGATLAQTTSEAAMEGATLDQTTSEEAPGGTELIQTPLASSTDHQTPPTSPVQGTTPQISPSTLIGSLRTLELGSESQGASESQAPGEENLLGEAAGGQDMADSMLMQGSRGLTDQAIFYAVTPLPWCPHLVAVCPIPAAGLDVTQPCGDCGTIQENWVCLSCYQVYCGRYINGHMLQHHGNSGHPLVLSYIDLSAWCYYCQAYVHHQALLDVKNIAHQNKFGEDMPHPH
Nature of the assay: Inhibition of human recombinant HDAC6. To be noted: concentration not given here.

Assay [11] has as its target T1, Histone deacetylase (Homo sapiens). Nature of the assay: Inhibition of human HDAC in HeLa cells at 5 uM. The assay is classed as cell-based.
The nature of assay [12]: Inhibition of [14C]spermidine uptake at human polyamine transporter in ML1 cells. Format: cell-based. The essentials:
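Competition for 14C-spermidine uptake in ML-1 acute myelogenous leukemia cells. Concentration-dependent spermidine uptake measured in the presence of 0.0, 10.0, 25.0 and 50.0 μM test compound.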

`CN(C)c1ccc(CNCCCCNCCCNC(=O)CCCCCCC(=O)NO)cc1`: the Fold change with HCT-116 [1] is listed as 0; in the assay on HCT-116 [2], 0.46; in the assay with HCT-116 [3] it was 6.76; in the assay with HCT-116 [5], 1.36. The inhibition in assay [4] was 46.7%. In the assay on HCT-116 [6], the IC50 is greater than 100 µM.
The compound `O=C(CCCCCCC(=O)NCCCNCCCNCCCNCCC(c1ccccc1)c1ccccc1)NO` gave an inhibition in [4] of 55.2%. The IC50 in the assay with HCT-116 [6] is greater than 100 µM.
As for `CC(C)c1ccc(CNCCCCNCCCNC(=O)CCCCCCC(=O)NO)cc1`, the Fold change in the assay with HCT-116 [1] is reported as 0; with HCT-116 [2], 0.86; in the assay on HCT-116 [3], 11.98; in the assay with HCT-116 [5] it was 4.74. Besides, the inhibition in assay [4] was found to be 41.4%. In the assay with HCT-116 [6], the IC50 is greater than 100 µM.
As to `CN(C)c1ccc(CN(CCCNCCCCNCc2ccc(C(C)(C)C)cc2)C(=O)CCCCC(=O)NO)cc1`, the inhibition in assay [4] stood at 2%.
In [4], `O=C(CCCCCC(=O)NCCCNCCCCNCCC(c1ccccc1)c1ccccc1)NO` had an inhibition of 46.3%. The IC50 in the assay on HCT-116 [6] is greater than 100 µM.
`CC(C)(C)c1ccc(CNCCCCNCCCNC(=O)CCCCCCCC(=O)NO)cc1`: the Fold change with HCT-116 [1] is 0; in the assay with HCT-116 [2], 0.61; with HCT-116 [3], 11.99; with HCT-116 [5], 3.25. This compound had an inhibition in [4] of 88.7%. The IC50 with HCT-116 [6] is greater than 100 µM.
`CN(C)c1ccc(CN(CCCNCCCCN)C(=O)CCCCCCC(=O)NO)cc1`: the inhibition in assay [7] and in [4] was 58.6% in each case. For the same compound, the Fold change in the assay with HCT-116 [1] was determined as 0; in the assay with HCT-116 [2] it was 0.49; with HCT-116 [3] it was 6.07; in the assay with HCT-116 [5], 1.95. The results for the IC50 in the assay with HCT-116 [8] and with HCT-116 [6] were greater than 100 µM and 38.6 µM, respectively.
In the case of `CC(C)(C)c1ccc(CNCCCCNCCCNC(=O)CCCCCC(=O)NO)cc1`, the Fold change is reported as 21.49 with HCT-116 [1], 2.33 in the assay on HCT-116 [2], 253.25 in the assay with HCT-116 [3] and 20.84 with HCT-116 [5]. For the same compound, the inhibition in assay [9] was determined as 99.1%; in assay [10], 99.7%. Further, in the assay on HCT-116 [6], the IC50 is greater than 100 µM.
On to `CC(C)c1ccc(CNCCCCNCCCNC(=O)CCCCC(=O)NO)cc1`, for which the Fold change with HCT-116 [1] was 3.76; in the assay on HCT-116 [2] it was 3.01; with HCT-116 [3], 75.7; with HCT-116 [5] it was 14.22. Further, the inhibition in assay [4] was 15.9%. Also, the IC50 in the assay with HCT-116 [6] was greater than 100 µM.
In the case of `O=C(CCCCCCCC(=O)NCCCNCCCCNCCC(c1ccccc1)c1ccccc1)NO`, in assay [4], the inhibition amounted to 54.6%. Also, the IC50 in the assay on HCT-116 [6] is greater than 100 µM.
Consider `Nc1ccccc1NC(=O)c1ccc(CNC(=O)CCCCCCC(=O)NCCCNCCCCNCCC(c2ccccc2)c2ccccc2)cc1`, for which the inhibition in assay [11] stood at 66.7%. The IC50 in the assay with HCT-116 [6] was greater than 100 µM.
On to `O=C(CCCCC(=O)NCCCNCCCCNCCSc1ccccc1)NO`, for which the Fold change was 2.38 with HCT-116 [1], 2.56 in the assay with HCT-116 [2], 72.9 in the assay with HCT-116 [3] and 12.06 in the assay with HCT-116 [5]. Moreover, in [4], the inhibition was found to be 6.7%. In the assay with HCT-116 [6], the IC50 was greater than 100 µM.
In the case of `O=C(CCCCCCCCC(=O)NCCCNCCCCNCCC(c1ccccc1)c1ccccc1)NO`, the Fold change in the assay on HCT-116 [1] turned out to be 0; with HCT-116 [2], 0.41; with HCT-116 [3], 1.97; with HCT-116 [5], 0.95. Besides, in [4], the inhibition turned out to be 73.9%. Also, in the assay on HCT-116 [6], the IC50 was greater than 100 µM.
As for `O=C(CCCCCCC(=O)NCCCNCCCCNCCSc1ccccc1)NO`, the Fold change with HCT-116 [1] is 0; in the assay on HCT-116 [2], 1.98; in the assay with HCT-116 [3], 101.36; in the assay with HCT-116 [5], 11.68. Also, the inhibition in assay [4] is 16.5%. Besides, in the assay with HCT-116 [6], the IC50 was greater than 100 µM.
On to `CC(C)(C)c1ccc(CNCCCCNCCCNC(=O)CCCC(=O)NCc2ccc(C(=O)Nc3ccccc3N)cc2)cc1`, for which the inhibition in assay [11] is 37.4%; in [4], 28%. For the same compound, affinity in assay [12] was put at a Ki of 7.7 µM. In addition, the IC50 with HCT-116 [6] is greater than 100 µM.
With `CC(C)(C)c1ccc(CNCCCCNCCCNC(=O)CCCCCCC(=O)NCc2ccc(C(=O)Nc3ccccc3N)cc2)cc1`, the Fold change with HCT-116 [1] is listed as 1.19; in the assay on HCT-116 [2], 2.55; with HCT-116 [3] it was 2.27; in the assay on HCT-116 [5], 1.12. The inhibition came to 51.2% in assay [11], 30.8% in assay [4], 1.3% in assay [9] and 11.7% in [10]. Also, in the assay with HCT-116 [6], the IC50 was greater than 100 µM.
In the case of `O=C(CCCCCCC(=O)NCCCNCCCCNCc1ccccc1-c1ccccc1)NO`, the Fold change in the assay with HCT-116 [1] is reported as 5.19; with HCT-116 [2], 1.64; in the assay with HCT-116 [3] it was 36.3; in the assay with HCT-116 [5], 7.82. For the same compound, in assay [4], the inhibition was 38.6%. For the same compound, the concentration for half-maximal inhibition (IC50) with HCT-116 [6] is greater than 100 µM.
With `O=C(CCCCC(=O)NCCCNCCCCNCc1ccccc1-c1ccccc1)NO`, the Fold change with HCT-116 [1] turned out to be 3.34; with HCT-116 [2] it was 2.01; with HCT-116 [3], 89.01; with HCT-116 [5], 17.4. Also, the inhibition in assay [4] turned out to be 71.3%. Moreover, in the assay on HCT-116 [6], the IC50 is greater than 100 µM.

These data come from ChEMBL document CHEMBL1144711, “Polyaminohydroxamic acids and polyaminobenzamides as isoform selective histone deacetylase inhibitors” (J Med Chem, 2008).
